High-throughput results (PubChem BioAssay)
A selection: hits, their analogues and other compounds. The true share with any hit is near 2.1%.
MC4R antag cAMP – human MC4R antagonism in cAMP assay | P32245 | MC4R-expressing cells, MTII-stimulated cAMP, LANCE TR-FRET | inhibition, % at 6.5 µM | hit rate 0.48% among 360,000;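 active = inhibition above its plate's cutoff, the mean of tested wells on that plate plus 3 SD, cut at about 29% in these data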
Target sequence (P32245 whole entry, looked up): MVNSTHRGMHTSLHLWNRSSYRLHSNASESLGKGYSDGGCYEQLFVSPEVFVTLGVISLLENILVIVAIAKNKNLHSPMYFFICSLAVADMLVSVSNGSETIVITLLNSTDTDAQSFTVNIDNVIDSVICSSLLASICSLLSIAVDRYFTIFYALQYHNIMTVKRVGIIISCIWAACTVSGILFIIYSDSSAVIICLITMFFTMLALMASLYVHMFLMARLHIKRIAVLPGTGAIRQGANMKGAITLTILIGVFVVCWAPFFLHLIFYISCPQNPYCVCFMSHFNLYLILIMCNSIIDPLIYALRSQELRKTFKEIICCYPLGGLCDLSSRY
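Assay system: U2OS-MC4R stable cell line; Also added: Melanotan II; Technique: Eu-cAMP/anti-cAMP TR-FRET, emission 671 nm; Times: 30-min compound, 1-h challenge, 1-h detection, room temperature.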
SMARCA2 activ – activators of SMARCA2 function. hit rate 1% among 370,000. MG213 cells, MMTV-luciferase reporter, dexamethasone, overnight. activation, % at 9.1 µM; in the data active = activation above about 7.8%
F508del corr – CFTR F508del correction in bronchial cells; CFBE cells, YFP halide quenching; stimulated with forskolin plus potentiator P3; % fluorescence drop versus neutral controls; activity (quench increase), % at 7.58 µM; hit rate 0.36% among 350,000; AID 720511;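 active = mean added fluorescence quench of at least 8% versus neutral control, with both replicates also reaching 8%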;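 also: cells transiently co-express mutant CFTR-F508del with the halide-sensitive YFP; corrector assay measuring rescue of mutant channel to the surface after 24 h compound exposure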
MC4R ag barr – agonists of human melanocortin 4 receptor (MC4R) beta-arrestin; U2OS MC4R beta-arrestin complementation, luminescence; percent of melanotan II response, DMSO zero; hit rate 0.98% among 360,000; activation, % at 8.9 µM;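 active = activation above a per-plate cutoff, the mean activation of sample wells on that plate plus 3 SD, cut at about 8% in these data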
SMARCA2 act conf – confirmation of SMARCA2 (BRM) function activators. shares compounds with SMARCA2 activ. MG213 cells, MMTV-luciferase with dexamethasone, luminescence, overnight; MG213 cells expressing E1A, Rb sequestered; DMSO wells 0%, reference activator 100%. activation, % at 9.1 µM. hit rate 30% among 3,500. AID 652260;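 active = activation above its plate's cutoff, the mean activation of tested wells plus 3 SD, cut at about 7.9% in these data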
GAL4-VP16 Luc – GAL4-VP16 reporter activation counter-screen; HEK293 GAL4-VP16 pG5luc reporter, luciferase luminescence; scaled: DMSO wells 0%, SAHA wells 100%; AID 686939; hit rate 41% among 3,500; activation, % at 9.1 µM; shares compounds with SMARCA2 activ;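 active = activation above the solvent-only control well mean plus 3 SD, averaged across control plates, cut at about 5.2% in these data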
Hits are given with their value; 0 = inactive; - = no result given.

SMILES | MC4R antag cAMP | SMARCA2 activ | F508del corr | MC4R ag barr | SMARCA2 act conf | GAL4-VP16 Luc
COc1ccc(C2Nc3ccccc3C(=O)N2c2ccc(C)cc2)cc1COc1ccccn1 (configuration not stated) | 0 | 14 | - | 0 | 12 | 0
Cc1nc(NCc2ccco2)c2c(C)c(C)sc2n1 | 0 | 0 | - | 0 | - | -
Cc1ccc(S(=O)(=O)N(C)C[C@H]2OCc3cnnn3CCCC(=O)N([C@H](C)CO)C[C@@H]2C)cc1 | - | - | 0 | - | - | -
O=C(C[C@H]1CC[C@@H]2NC[C@@H](O)COC[C@H]2O1)NCc1ccc2c(c1)OCO2 | - | - | 0 | - | - | -
C[C@H]1CCCCO[C@@H](CN(C)C(=O)C2CCCCC2)[C@@H](C)CN([C@@H](C)CO)C(=O)c2cc(N(C)C)ccc2O1 | - | - | 0 | - | - | -
CO[C@H]1CN(C)C(=O)c2cc(NC(C)=O)ccc2OC[C@@H](C)N(C(=O)Cc2cccnc2)C[C@H]1C | - | - | 0 | - | - | -
C[C@H](CO)N1C[C@H](C)[C@@H](CN(C)S(=O)(=O)c2cn(C)cn2)Oc2ccc(NC(=O)CCC(F)(F)F)cc2CC1=O | - | - | 0 | - | - | -
O=C1NC(=O)/C(=C\c2ccc(OCc3cccc(C(=O)O)c3)c(Cl)c2)N1 | 0 | 9.0 | 0 | 0 | 0 | 8.4
C=CCN1C(=O)C(=O)N(Cc2nc3ccccc3s2)C1=O | 0 | 8.7 | 0 | 0 | 8.2 | 8.3
Cc1cccc(NC(=O)c2cnc3sccn3c2=O)c1 | 0 | 0 | 0 | 0 | - | -
COc1ccc(C(CC(=O)Nc2nccs2)n2cccc2)cc1 (configuration not stated) | 0 | 8.1 | - | 0 | 0 | 10.0
CC(=O)NC(=S)Nc1ccc(-c2nc3ccc(C)cc3s2)cc1 | 0 | 18 | 0 | 0 | 0 | 9.2
COc1ccc(NC(=O)N(C)C[C@H]2OCCCC[C@@H](C)Oc3ccc(NC(=O)C4CCCCC4)cc3C(=O)N([C@H](C)CO)C[C@@H]2C)cc1 | - | - | 0 | - | - | -
C[C@H](CO)N1C[C@H](C)[C@@H](CN(C)C(=O)C2CCCCC2)Oc2cc(-c3ccncc3)ccc2S1(=O)=O | - | - | 0 | - | - | -
Cc1cc(C)cc(C(=O)NCC(=O)OCC(=O)N2CCCC2)c1 | 0 | 8.5 | 0 | 0 | 0 | 0
C[C@@H]1CN([C@H](C)CO)C(=O)CCCn2cc(nn2)CO[C@@H]1CN(C)Cc1ccncc1 | - | - | 0 | - | - | -
O=C(Nc1cnc2ccccn2c1=O)c1ccc(Cl)cc1Cl | 0 | 9.0 | 0 | 0 | 0 | 0
Cc1ccc(Nc2ncc3c(n2)CC(C)CC3=O)c(C)c1 (configuration not stated) | 0 | 8.2 | 0 | 0 | 8.3 | 0
Cc1ccc(S(=O)(=O)N(C)C[C@@H]2Oc3ccc(NC(=O)NC4CCCCC4)cc3CC(=O)N([C@@H](C)CO)C[C@H]2C)cc1 | - | - | 0 | - | - | -
CC=Cc1ccc2n(c1=O)C[C@@H]1[C@@H](CO)[C@H](C(=O)NCCC)N(CC3CC3)[C@H]21 (mixture of isomers) | - | - | 0 | - | - | -
Cc1ccccc1NC(=S)N(Cc1ccco1)C(C)c1cccs1 (configuration not stated) | 0 | 10.5 | 0 | 0 | 0 | 0
O=C(Nc1nc(-c2cc3ccccc3oc2=O)cs1)c1ccco1 | 0 | 17 | 0 | 0 | 0 | 0
CN1CCc2c(c3ccccc3n2Cc2ccccc2)C1 | 0 | 0 | 0 | 0 | 0 | 0
O=C(OCC1CC(c2ccccc2Cl)=NO1)c1ccc(Br)cc1 (configuration not stated) | 0 | 11 | - | 0 | 0 | 0
Cc1cc(OCC(=O)N(C)C2CCCCC2)ccc1Cl | 0 | 10.1 | 0 | 0 | 0 | 16.8
SMILES | MC4R antag cAMP | SMARCA2 activ | F508del corr | MC4R ag barr | SMARCA2 act conf | GAL4-VP16 Luc
COc1cccc(CN(C)C(=O)c2ccc3c(=O)n4c(nc3c2)CCC4)c1 | 0 | 0 | 0 | 0 | - | -
Cc1sc2nc3c4ccccc4c(NCc4ccco4)nn3c(=O)c2c1C | 0 | 13 | - | 0 | 43 | 19
Cc1ccc([N+](=O)[O-])cc1-c1ccc(/C=C(\C#N)c2[nH]nc(N)c2C#N)o1 | 0 | 9.5 | 0 | 0 | 0 | 12
Cn1c(N)c(C(=O)CCc2ccccc2)c(=O)n(C)c1=O | - | 8.1 | 0 | - | 17.4 | 5.8
C[C@@H]1CN([C@H](C)CO)C(=O)c2cc(NC(=O)Cc3ccccc3)ccc2O[C@@H](C)CCCCO[C@H]1CN(C)S(=O)(=O)c1ccc(F)cc1 | - | - | 0 | - | - | -
O=C(C[C@H]1C[C@H]2c3cc(NC(=O)NC4CCCC4)ccc3O[C@H]2[C@@H](CO)O1)NCC1CC1 | - | - | 0 | - | - | -
CCC(=O)N[C@H]1CC[C@@H](CC(=O)NCC2CCCCC2)O[C@H]1CO | - | - | 0 | - | - | -
COc1ccc(-c2nc(C#N)c(NCc3ccccc3Cl)o2)cc1 | 0 | 0 | - | 0 | - | -
O=C(Nc1ccc(Cl)cc1)Nc1ccc2c(c1)OCO2 | 0 | 9.0 | 0 | 0 | 0 | 11
C[C@H](CO)N1C[C@H](C)[C@H](CN(C)C(=O)CCC(F)(F)F)OCc2cn(nn2)CCCC1=O | - | - | 0 | - | - | -
CCOC(=O)c1c(-c2ccccc2)csc1NC(=O)CSc1ccccc1 | 0 | 0 | - | 0 | - | -
